Values after ≈ are worked out from the molar mass of the structure shown.
What was measured:
Assay type in all cases: functional
Klebsiella pneumoniae [1] = assay: Antibacterial activity against Klebsiella pneumoniae isolate VA367 with blaKPC-3, qnrB19, blaTEM-1, blaSHV-11, blaSHV-12, aac(6')-1b genes by CLSI method
Klebsiella pneumoniae [2] = assay: Antibacterial activity against Klebsiella pneumoniae isolate VA367 with blaKPC-3, qnrB19, blaTEM-1, blaSHV-11, blaSHV-12, aac(6')-1b genes by Etest method
Escherichia coli [3] = assay: Antibacterial activity against Escherichia coli J53 transconjugated with Klebsiella pneumoniae isolate VA367 containing blaKPC-3, qnrB19, blaTEM-1, blaSHV-11, aac(6')-1b genes by Etest method
Method in brief: (§1)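 Test strains were E. coli J53 (rifampin-resistant recipient) transconjugants obtained by conjugation with the K. pneumoniae donor isolate. After overnight incubation, the donor–recipient mixture was plated on MacConkey agar containing ceftazidime (10 mg/liter) plus rifampin (100 mg/liter) to select transconjugants. Etest conditions are not described.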

Klebsiella pneumoniae [4] = assay: Antibacterial activity against Klebsiella pneumoniae isolate VA375 with blaKPC-3, qnrA1, blaTEM-1, blaSHV-11 genes by Etest method
Escherichia coli [5] = assay: Antibacterial activity against Escherichia coli J53 transconjugated with Klebsiella pneumoniae isolate VA375 containing qnrA1, blaTEM-1, blaSHV-11genes by Etest method; method in brief: as §1
Escherichia coli [6] = assay: Antibacterial activity against Escherichia coli J53 by CLSI method
Escherichia coli [7] = assay: Antibacterial activity against Escherichia coli J53 by Etest method
Escherichia coli [8] = assay: Antibacterial activity against Escherichia coli J53 transconjugated with Klebsiella pneumoniae isolate VA367 containing blaKPC-3, qnrB19, blaTEM-1, blaSHV-11, aac(6')-1b genes by CLSI method
Klebsiella pneumoniae [9] = assay: Antibacterial activity against Klebsiella pneumoniae isolate VA375 with blaKPC-3, qnrA1, blaTEM-1, blaSHV-11 genes by CLSI method
Escherichia coli [10] = assay: Antibacterial activity against Escherichia coli J53 transconjugated with Klebsiella pneumoniae isolate VA375 containing qnrA1, blaTEM-1, blaSHV-11genes by CLSI method

| Compound | MIC (Klebsiella pneumoniae [1]) | MIC (Klebsiella pneumoniae [2]) | MIC (Escherichia coli [3]) | MIC (Klebsiella pneumoniae [4]) | MIC (Escherichia coli [5]) | MIC (Escherichia coli [6]) | MIC (Escherichia coli [7]) | MIC (Escherichia coli [8]) | MIC (Klebsiella pneumoniae [9]) | MIC (Escherichia coli [10]) |
| --- | --- | --- | --- | --- | --- | --- | --- | --- | --- | --- |
| C[C@H]1COc2c(N3CCN(C)CC3)c(F)cc3c(=O)c(C(=O)O)cn1c23.C[C@H]1COc2c(N3CCN(C)CC3)c(F)cc3c(=O)c(C(=O)O)cn1c23.O [LEVOFLOXACIN] | ≥ 8 µg/mL | ≥ 32 µg/mL | 0.75 µg/mL | 0.75 µg/mL | 1.5 µg/mL | ≤ 0.25 µg/mL | 0.25 µg/mL | – | – | – |
| C[C@@H](O)[C@H]1C(=O)N2C(C(=O)O)=C(SCCNC=N)C[C@H]12 [IMIPENEM ANHYDROUS] | 2 µg/mL (≈ 6.68 µM) | 16 µg/mL (≈ 53.4 µM) | 4 µg/mL (≈ 13.4 µM) | 8 µg/mL (≈ 26.7 µM) | 0.38 µg/mL (≈ 1.27 µM) | ≤ 1 µg/mL | – | 4 µg/mL (≈ 13.4 µM) | 2 µg/mL (≈ 6.68 µM) | ≤ 1 µg/mL |
| CN(C)c1cc(NC(=O)CNC(C)(C)C)c(O)c2c1C[C@H]1C[C@H]3[C@H](N(C)C)C(O)=C(C(N)=O)C(=O)[C@@]3(O)C(O)=C1C2=O [TIGECYCLINE] | – | – | 0.5 µg/mL (≈ 0.854 µM) | 1.5 µg/mL (≈ 2.56 µM) | 0.5 µg/mL (≈ 0.854 µM) | – | 0.5 µg/mL (≈ 0.854 µM) | – | – | – |
| C[C@@H](O)[C@H]1C(=O)N2C(C(=O)O)=C(S[C@@H]3CN[C@H](C(=O)Nc4cccc(C(=O)O)c4)C3)[C@H](C)[C@H]12 | – | 16 µg/mL (≈ 33.6 µM) | 2 µg/mL (≈ 4.21 µM) | 8 µg/mL (≈ 16.8 µM) | 0.125 µg/mL (≈ 0.263 µM) | – | 0.023 µg/mL (≈ 0.0484 µM) | – | – | – |
| CO/N=C(\C(=O)N[C@@H]1C(=O)N2C(C(=O)O)=C(CSc3nc(=O)c(O)nn3C)CS[C@H]12)c1csc(N)n1 [CEFTRIAXONE] | ≥ 64 µg/mL | – | – | – | – | ≤ 1 µg/mL | – | 8 µg/mL (≈ 14.4 µM) | 32 µg/mL (≈ 57.7 µM) | 8 µg/mL (≈ 14.4 µM) |
| CCN1CCN(C(=O)N[C@@H](C(=O)N[C@@H]2C(=O)N3[C@@H]2SC(C)(C)[C@@H]3C(=O)O)c2ccccc2)C(=O)C1=O [PIPERACILLIN] | ≥ 128 µg/mL | – | – | – | – | ≤ 4 µg/mL | – | ≥ 128 µg/mL | ≥ 128 µg/mL | ≥ 128 µg/mL |
| C[C@@H](O)[C@H]1C(=O)N2C(C(=O)O)=C(S[C@@H]3CN[C@H](C(=O)N(C)C)C3)[C@H](C)[C@H]12 [MEROPENEM] | 2 µg/mL (≈ 5.22 µM) | 8 µg/mL (≈ 20.9 µM) | 4 µg/mL (≈ 10.4 µM) | 4 µg/mL (≈ 10.4 µM) | 0.38 µg/mL (≈ 0.991 µM) | ≤ 0.25 µg/mL | 0.047 µg/mL (≈ 0.123 µM) | 1 µg/mL (≈ 2.61 µM) | 1 µg/mL (≈ 2.61 µM) | ≤ 0.25 µg/mL |
| GENTAMICIN | 4 µg/mL | – | – | – | – | < 1 µg/mL | – | < 1 µg/mL | > 16 µg/mL | 4 µg/mL |
| CC(C)(O/N=C(\C(=O)N[C@@H]1C(=O)N2C(C(=O)[O-])=C(C[n+]3ccccc3)CS[C@H]12)c1csc(N)n1)C(=O)O [CEFTAZIDIME] | ≥ 64 µg/mL | – | – | – | – | ≤ 1 µg/mL | – | 32 µg/mL (≈ 58.5 µM) | ≥ 64 µg/mL | ≥ 64 µg/mL |
| O=C(O)c1cn(C2CC2)c2cc(N3CCNCC3)c(F)cc2c1=O [CIPROFLOXACIN] | – | ≥ 32 µg/mL | – | 0.75 µg/mL (≈ 2.26 µM) | – | – | – | – | – | – |
| NCC[C@H](O)C(=O)N[C@@H]1C[C@H](N)[C@@H](O[C@H]2O[C@H](CN)[C@@H](O)[C@H](O)[C@H]2O)[C@H](O)[C@H]1O[C@H]1O[C@H](CO)[C@@H](O)[C@H](N)[C@H]1O [AMIKACIN] | ≥ 64 µg/mL | – | – | – | – | ≤ 2 µg/mL | – | 16 µg/mL (≈ 27.3 µM) | ≤ 2 µg/mL | ≤ 2 µg/mL |
| O=C1CN(/N=C/c2ccc([N+](=O)[O-])o2)C(=O)N1 [NITROFURANTOIN] | ≥ 512 µg/mL | – | – | – | – | ≤ 16 µg/mL | – | ≤ 16 µg/mL | 64 µg/mL (≈ 269 µM) | ≤ 16 µg/mL |
| CO/N=C(\C(=O)N[C@@H]1C(=O)N2C(C(=O)O)=C(COC(N)=O)CS[C@H]12)c1ccco1 [CEFUROXIME] | ≥ 64 µg/mL | – | – | – | – | 16 µg/mL (≈ 37.7 µM) | – | ≥ 64 µg/mL | ≥ 64 µg/mL | ≥ 64 µg/mL |
| NC[C@H]1O[C@H](O[C@H]2[C@H](O)[C@@H](O[C@H]3O[C@H](CO)[C@@H](O)[C@H](N)[C@H]3O)[C@H](N)C[C@@H]2N)[C@H](N)C[C@@H]1O [TOBRAMYCIN] | ≥ 16 µg/mL | – | – | – | – | ≤ 1 µg/mL | – | ≥ 16 µg/mL | ≥ 16 µg/mL | 4 µg/mL (≈ 8.56 µM) |
| COLISTIN | – | – | 0.38 µg/mL | 1 µg/mL | 0.38 µg/mL | – | 0.38 µg/mL | – | – | – |

Source: ChEMBL document CHEMBL1255372 (2008)
